The results in this text go back to PubChem BioAssay.

Experiment [1] is described as follows: inhibitors of TNFa-induced NFkB p65 translocation, primary screen, imaging, HUVEC, MLSMR starter and 10KST1 sets (AID 438;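 active means inhibition above 20% together with a positive visual image hit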;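 further: compound added about 3h40 before a 20 min TNFalpha stimulation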;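 on inhibition: signal is the nuclear over cytoplasmic p65 intensity ratio per well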). To be noted: HUVEC TNFa-induced p65 nuclear translocation; cell count: measured here: nuclei count (cytotoxicity indicator), at 2.08 µM; inhibition: at 2 µM, stronger effect = higher value, 0% TNFa-plus-vehicle, 100% no-TNFa wells.
A short description of experiment [2]: inhibitors of E-selectin induction by TNFa, primary screen, imaging, HUVEC, immunofluorescence, MLSMR starter and 10KST1 sets (AID 487).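 On inhibition: signal is fraction of cell area covered by stained E-selectin grains.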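 On nuclei count: 100% = median nuclei count of all wells on the same plate.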 To be noted: HUVEC TNFalpha-induced E-selectin immunofluorescence imaging, at 2 µM; inhibition: stronger effect = higher value; nuclei count: measured here: cell number, toxicity.
Experiment [3] in a line: DUSP6 inhibitors restoring Erk phosphorylation by chemical complementation, primary imaging in DUSP6-transfected HeLa (AID 609;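 active means compounds giving at least 50% inhibition in the cell-based MKP-3 phosphatase rescue imaging test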;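 on inhibition: phospho-Erk level distribution per well compared with pooled transfected vehicle control wells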). To be noted: HeLa MKP-3 transfected, phospho-Erk imaging KS statistic, at 10 µM, cells stimulated with TPA for 15 min.
Experiment [4] concerns the target Dual specificity protein phosphatase 6 (Homo sapiens) (UniProt Q16828). Described as above. To be noted: HeLa MKP-3 transfected, phospho-Erk imaging KS statistic; at 10 µM; stronger effect = higher value; cells stimulated with TPA for 15 min.
The target in experiment [5] is Voltage-gated potassium channel subunit beta-2 (Rattus norvegicus) (UniProt P62483). Nature of the experiment: KvBeta enzyme negative modulators, primary screen, biochemical, NADPH fluorescence (AID 622;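 active means fluorescence slope higher than the sample average by over 3 SD, cut at about -0.22 in these data, passing the limit was not always enough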;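 further: slope of raw intensity against log time taken from 70 to 1610 s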). To be noted: recombinant KvBeta, 4-cyanobenzaldehyde reduction, at 10 µM, stronger effect = higher value.
Chain of Voltage-gated potassium channel subunit beta-2 (Rattus norvegicus) (P62483 whole entry, looked up): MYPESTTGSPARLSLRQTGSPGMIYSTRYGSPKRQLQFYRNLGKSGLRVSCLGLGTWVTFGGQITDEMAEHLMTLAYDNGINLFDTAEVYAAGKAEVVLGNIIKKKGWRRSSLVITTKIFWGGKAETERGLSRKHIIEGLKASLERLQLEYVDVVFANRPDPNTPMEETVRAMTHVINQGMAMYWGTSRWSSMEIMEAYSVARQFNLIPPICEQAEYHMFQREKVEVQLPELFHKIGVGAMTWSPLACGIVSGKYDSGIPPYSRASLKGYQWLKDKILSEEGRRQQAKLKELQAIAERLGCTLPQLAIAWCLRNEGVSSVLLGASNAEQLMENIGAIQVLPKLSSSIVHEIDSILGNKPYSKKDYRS
The target is the same in experiment [6]. Nature of the experiment: KvBeta positive modulators, primary screen, biochemical, NADPH fluorescence (AID 623;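 active means NADPH fluorescence slope more negative than the mean of all samples by about 3 SD, 99.7% confidence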;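 further: fluorescence intensity change per second fitted from 20 to 320 s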). To be noted: Recombinant KvBeta, NADPH fluorescence decrease slope, 10 min; at 10 µM; stronger effect = lower value.
Experiment [7] deals with Muscarinic acetylcholine receptor M4 (Homo sapiens) (UniProt P08173). Nature of the experiment: compounds altering M4/GIRK thallium flux, either direction, primary screen, M4 allosteric agonist project, cell-based, HEK293 M4/GIRK, BTC-AM (AID 625;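 active means fluorescence slope after compound addition differing from the mean of all tested samples at 99.7% confidence, mostly higher but some lower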;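 further: thallium influx through GIRK channels coupled to M4 in HEK293 cells with BTC-AM dye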). To be noted: at 10 µM, actives lie on both sides. The procedure, abridged: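 assay system = HEK293 cells with M4 receptor and GIRK channels | medium = pH 7.3 thallium assay buffer | doses = 10 µM final, single point | timing = cells overnight at 37 °C, BTC-AM loading 1 h, reads 2 min total | signal = BTC-AM fluorescence, 1 Hz kinetic reads | read-out = post-addition slope, 15–24 s, of baseline-normalized fluorescence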
Chain of Muscarinic acetylcholine receptor M4 (Homo sapiens) (P08173 whole entry, looked up): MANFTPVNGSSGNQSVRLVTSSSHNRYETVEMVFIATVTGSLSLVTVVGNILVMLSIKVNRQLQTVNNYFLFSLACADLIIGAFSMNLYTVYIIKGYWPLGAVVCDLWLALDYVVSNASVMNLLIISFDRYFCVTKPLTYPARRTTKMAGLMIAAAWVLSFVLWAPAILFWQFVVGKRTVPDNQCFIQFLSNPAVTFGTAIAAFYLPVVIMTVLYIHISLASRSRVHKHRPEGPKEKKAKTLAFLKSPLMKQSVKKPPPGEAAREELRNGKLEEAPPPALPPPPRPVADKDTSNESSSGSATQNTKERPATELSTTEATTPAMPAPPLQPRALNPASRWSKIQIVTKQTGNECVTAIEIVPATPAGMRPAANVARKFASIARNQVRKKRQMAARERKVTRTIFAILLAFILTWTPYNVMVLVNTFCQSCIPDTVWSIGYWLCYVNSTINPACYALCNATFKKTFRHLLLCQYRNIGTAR

A short description of experiment [8]: inhibitors of larval lipid processing in zebrafish, primary screen, whole organism, PED6 fluorescence, gall bladder and intestine (AID 686;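 active means a full or partial loss of lipid-probe fluorescence in the fish gall bladder, intestine or both, judged by eye; inactive means no fluorescence loss, or compound toxic to the fish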;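 further: larvae 5 to 7 days old with five fish per well; signal comes from phospholipase A2 cleavage of quenched PED6 carried via bile; overnight exposure to compound and PED6 before scoring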). To be noted: Zebrafish larvae PED6 lipid processing, fluorescence scoring; screened at 20 µM (by protocol). The procedure, abridged:
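Also added: quenched phospholipase substrate PED6, 100 nM final, ingested by larvae; System: zebrafish larvae, 5-7 d; Quantity: 5 larvae per well; Compound: 20 µM single dose; Schedule: overnight compound and PED6 incubation; Read-out: visual per-well fluorescence inhibition score; Measured by: By-eye fluorescence microscopy; Medium: E3.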

Experiment [9] can be described thus: inhibitors of Chlamydomonas gravitaxis, primary screen, whole organism, Chlamydomonas reinhardtii, WT vs cilia-less mutant, absorbance, 96-well (AID 463189;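 active means inhibition at or above 50% relative to wild type and mutant plate controls; inactive means inhibition below 50%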;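 further: 0% = wild type cc124 cells in DMSO and 100% = ciliumless bld1 mutant cells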). To be noted: OD600 absorbance, 2 days, at 10 µM, stronger effect = higher value.
[10] abbreviates: measured here: cell density z-score.
[11] abbreviates: measured here: nuclear c-Myc green intensity z-score.
The mark [12] stands for this setting: measured here: nuclear pErk red intensity z-score, stronger effect = higher value.

Molecules are shown by their SMILES. Calls of active or inactive are those of the source.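 How the source made its calls, unless noted: active means visually confirmed hit in the image check and inhibition above 20%; inconclusive means visually confirmed hit but inhibition not above 20%; inactive means no visual hit in the image check.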

Chain of Dual specificity protein phosphatase 6 (Homo sapiens) (Q16828 whole entry, looked up): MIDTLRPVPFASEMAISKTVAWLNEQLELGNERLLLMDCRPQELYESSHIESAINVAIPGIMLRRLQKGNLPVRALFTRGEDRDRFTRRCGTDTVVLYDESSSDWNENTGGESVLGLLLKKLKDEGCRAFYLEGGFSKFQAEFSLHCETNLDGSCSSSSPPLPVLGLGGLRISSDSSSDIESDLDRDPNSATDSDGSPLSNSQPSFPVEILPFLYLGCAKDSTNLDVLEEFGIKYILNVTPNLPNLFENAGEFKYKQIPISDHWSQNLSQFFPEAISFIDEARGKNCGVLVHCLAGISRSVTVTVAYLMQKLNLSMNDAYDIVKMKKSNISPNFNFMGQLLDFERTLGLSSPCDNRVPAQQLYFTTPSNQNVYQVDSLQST

As to `N#Cc1c2c(c(-c3ccccc3)[nH]c1=O)CCCC2`, the cell count in experiment [1] is 580. For the same molecule, the inhibition (commonly the change of the read-out against control, counted positive when it falls) in experiment [1] was -9.4% (inactive); in experiment [2], -88.6% (inactive); in experiment [4], 16.5% (inactive); in [9] it was -4.11% (inactive). The molecule also had a nuclei count in [2] of 140%. Moreover, the z-score is -0.665 in experiment [3] (setting [10]), -0.156 in experiment [3] (setting [11]) and -4.21 in [3] (setting [12]). Besides, the fluorescence slope was -0.377 (inactive) in experiment [5] and 0.00448 (inactive) in experiment [7]. The NADPH fluorescence slope in experiment [6] was -0.000105 (inactive). In addition, the outcome in experiment [8] was inactive.

For `O=C(O)c1ccnc(C(=O)O)c1`, the cell count in [1] was determined as 585. Further, the inhibition was -4.6% (inactive) in experiment [1], -82% (inactive) in experiment [2], -4.59% (inactive) in experiment [4] and 24.1% (inactive) in experiment [9]. The nuclei count in experiment [2] stood at 145%. Also, the z-score amounted to 0.403 in experiment [3] (setting [10]), 0.277 in experiment [3] (setting [11]) and 1 in experiment [3] (setting [12]). Further, the values for the fluorescence slope in experiment [5] and in [7] were -0.434 (inactive) and 0.00626 (inactive), respectively. For the same molecule, the NADPH fluorescence slope in [6] is -0.000101 (inactive). In [8], the molecule was called inactive.

For `CCCC(CCC(=O)Nc1ccc(C(=O)OC)cc1)C(=O)O` (stereo unspecified), the cell count in experiment [1] came out at 402. For the same molecule, the inhibition in experiment [1] was -5.3% (inactive); in [2], -85.5% (inactive); in [4] it was 26.5% (inactive); in experiment [9], -1.65% (inactive). Besides, in experiment [2], the nuclei count was determined as 145%. Moreover, the z-score is 0.89 in experiment [3] (setting [10]), -1.82 in experiment [3] (setting [11]) and 0.0137 in experiment [3] (setting [12]). Besides, the fluorescence slope in experiment [5] was -0.445 (inactive); in experiment [7], 0.00528 (inactive). For the same molecule, in experiment [6], the NADPH fluorescence slope is -8.7e-05 (inactive). Further, the call in experiment [8] was inactive.

With `CCN(CC)C(=O)COn1c(SCC(=O)N(CC)CC)nc2ccccc2c1=O`, the cell count in experiment [1] stood at 714. The inhibition was 1% (inactive) in experiment [1], 10.1% (inactive) in experiment [2], -1.12% (inactive) in experiment [4] and -1.16% (inactive) in [9]. This molecule also had a nuclei count in [2] of 161%. Moreover, the z-score in experiment [3] (setting [10]) is -0.154; in experiment [3] (setting [11]), -0.248; in experiment [3] (setting [12]), 0.329. In addition, the fluorescence slope in experiment [5] is -0.42 (inactive); in [7], 0.00498 (inactive). The NADPH fluorescence slope in experiment [6] was -4.1e-05 (inactive). For the same molecule, the molecule was classed as inactive in [8].

With `CCOC(=O)c1c(-c2cccs2)csc1NC(=O)c1ccncc1`, in experiment [1], the cell count stood at 469. In addition, the inhibition is -0.7% (inactive) in experiment [1], -21.4% (inactive) in experiment [2], 4.37% (inactive) in experiment [4] and 12.5% (inactive) in experiment [9]. Further, the nuclei count in experiment [2] stood at 128%. The z-score in experiment [3] (setting [10]) is 0.172; in experiment [3] (setting [11]), 0.303; in [3] (setting [12]) it was -0.644. In addition, the fluorescence slope in experiment [5] was -0.308 (inactive); in experiment [7], 0.00693 (inactive). In addition, the NADPH fluorescence slope in experiment [6] was -2.8e-05 (inactive). In experiment [8], the molecule was classed as inactive.

With `O=C(NCCN1CCCCC1)/C(=N\O)c1ccccc1`, the cell count in experiment [1] turned out to be 515. Also, the inhibition in experiment [1] was -13% (inactive); in [2] it was 18.4% (inactive); in experiment [4], 23.8% (inactive); in experiment [9] it was 2.85% (inactive). In [2], this molecule showed a nuclei count of 155%. Besides, the z-score in [3] (setting [10]) was 1.4; in experiment [3] (setting [11]) it was 0.164; in experiment [3] (setting [12]), -0.171. The fluorescence slope is -0.4 (inactive) in experiment [5] and 0.00408 (inactive) in experiment [7]. Also, the NADPH fluorescence slope in experiment [6] was -3.3e-05 (inactive). Further, the molecule was classed as inactive in [8].

With `OCCN=C(c1ccccc1)C12CN3CN(CN(C3)C1)C2`, the cell count in [1] was 568. Further, the inhibition was -5.7% (inactive) in [1], -133% (inactive) in experiment [2], 15.4% (inactive) in [4] and 7.41% (inactive) in [9]. Also, the nuclei count in experiment [2] was found to be 150%. The figures for the z-score in experiment [3] (setting [10]), in experiment [3] (setting [11]) and in [3] (setting [12]) were 0.238, -2.23 and 0.262, respectively. Further, the results for the fluorescence slope in [5] and in experiment [7] were -0.48 (inactive) and 0.0051 (inactive), respectively. Besides, in experiment [6], the NADPH fluorescence slope was -2.2e-05 (inactive). Besides, the call in experiment [8] was inactive.
